In paper PMC3966479 (Science (New York, N.Y.), 2013):

How the values were obtained:
THP1 macrophages = test: In vitro phagocytosis of opsonized nanobeads by THP1 macrophages; type: cell-based, human; conditions: THP1, DMSO solvent
Procedure, shortened: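 Fluorescent 100-nm streptavidin-coated polystyrene beads, opsonized with antistreptavidin antibody, with or without attached hCD47, given to THP1 cells in vitro. Phagocytosis scored at 45 min. Cultures fixed without permeabilization, and non-ingested beads immunostained with a secondary antibody against the antistreptavidin opsonin. Data as means ± SEM.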

macrophages / phagocytes = test: Circulation of nanobeads in NSG mice; type: in vivo, mouse (NSG); conditions: opsonized nanobeads, i.v.
[1] = Organ localization of nanobeads by whole-body NIRF imaging; type: in vivo, mouse (NSG); conditions: NIRF beads

O=S(=O)(O)c1ccc2cc(N=Nc3cc(S(=O)(=O)O)c4cccnc4c3O)ccc2c1 [NSC-87877]
reversal of hCD47 inhibition of uptake (THP1 macrophages; SHP1 inhibition, hCD47 beads): blocks the inhibition of uptake by hCD47

Cc1ccc2c(c1)C(=O)C1(O)CCN(c3ccccc3)C1=N2 (stereo not shown) [blebbistatin]
inhibition of uptake by 50 µM compound (THP1 macrophages; 50 µM, inhibition of myosin-IIA): inhibited

B1: mCD47: recombinant mouse CD47 (protein, UniProt Q61735 19-303, looked up)
Leukocyte surface antigen CD47: QLLFSNVNSIEFTSCNETVVIPCIVRNVEAQSTEEMFVKWKLNKSYIFIYDGNKNSTTTDQNFTSAKISVSDLINGIASLKMDKRDAMVGNYTCEVTELSREGKTVIELKNRTVSWFSPNEKILIVIFPILAILLFWGKFGILTLKYKSSHTNKRIILLLVAGLVLTVIVVVGAILLIPGEKPVKNASGLGLIVISTGILILLQYNVFMTAFGMTSFTIAILITQVLGYVLALVGLCLCIMACEPVHGPLLISGLGIIALAELLGLVYMKFVASNQRTIQPPRNR
effect on circulation / clearance of nanobeads (macrophages / phagocytes): enhanced persistence in circulation
splenic / organ localization of nanobeads [1]: moderate but suppressed splenic localization
